Experimental data published in ChEMBL document CHEMBL5550111, “Design, synthesis and biological evaluation of aryloxy thiophosphoramidate triesters of anticancer nucleoside analogues” (Bioorg Med Chem, 2024).

Key:
KG-1 [1] = experiment: Cytotoxicity against human KG-1 cells assessed as inhibition of cell viability incubated for 72 hrs by MTS assay; assay type: functional, cell-based; conditions: KG-1, 72 h
Method in brief: (§1)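 Cells seeded at 0.5 to 100 × 10^3 per well the day before treatment, then exposed for 72 h to 9 serial concentrations (3.16-fold dilutions, top 198 μM), in duplicate. MTS added for a final 4 h at 37 °C and absorbance read. IC50 is the concentration giving 50% loss of viability. MI% is the maximum inhibition over the tested range.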

BXPC-3 [2] = experiment: Cytotoxicity against human BXPC-3 cells assessed as maximum inhibition of cell viability upto 198 uM incubated for 72 hrs by MTS assay relative to control; assay type: functional; conditions: up to 198 µM
Method in brief: (§2)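 Cells seeded at 0.5 to 100 × 10^3 per well the day before drug addition, then exposed to compound for 72 h. MTS added afterwards, with a further 4 h at 37 °C, and absorbance read. Tested in duplicate at 9 serial 3.16-fold dilutions, top concentration 198 μM. MI% is the maximum inhibition of viability across the tested range.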

HT-29 [3] = experiment: Cytotoxicity against human HT-29 cells assessed as maximum inhibition of cell viability upto 198 uM incubated for 72 hrs by MTS assay relative to control; assay type: functional; conditions: up to 198 µM; method in brief: as §2
COLO 205 [4] = experiment: Cytotoxicity against human COLO 205 cells assessed as inhibition of cell viability incubated for 72 hrs by MTS assay; assay type: functional, cell-based; conditions: COLO 205, 72 h; method in brief: as §1
RT112/84 [5] = experiment: Cytotoxicity against human RT112/84 cells assessed as inhibition of cell viability incubated for 72 hrs by MTS assay; assay type: functional, cell-based; conditions: RT112/84, 72 h; method in brief: as §1
MIA PaCa-2 [6] = experiment: Cytotoxicity against human MIA PaCa-2 cells assessed as inhibition of cell viability incubated for 72 hrs by MTS assay; assay type: functional, cell-based; conditions: MIA PaCa-2, 72 h; method in brief: as §1
OVCAR-3 [7] = experiment: Cytotoxicity against human OVCAR-3 cells assessed as inhibition of cell viability incubated for 72 hrs by MTS assay; assay type: functional, cell-based; conditions: OVCAR-3, 72 h; method in brief: as §1
[8] = Cytotoxicity against human ACHN-luc2 cells assessed as maximum inhibition of cell viability upto 198 uM incubated for 72 hrs by MTS assay relative to control; assay type: functional; conditions: up to 198 µM; method in brief: as §2
5637 [9] = experiment: Cytotoxicity against human 5637 cells assessed as inhibition of cell viability incubated for 72 hrs by MTS assay; assay type: functional, cell-based; conditions: Homo sapiens, 5637, 72 h; method in brief: as §1
COLO 205 [10] = experiment: Cytotoxicity against human COLO 205 cells assessed as maximum inhibition of cell viability upto 198 uM incubated for 72 hrs by MTS assay relative to control; assay type: functional; conditions: up to 198 µM; method in brief: as §2
RPMI-8226 [11] = experiment: Cytotoxicity against human RPMI-8226 cells assessed as maximum inhibition of cell viability upto 198 uM incubated for 72 hrs by MTS assay relative to control; assay type: functional; conditions: up to 198 µM; method in brief: as §2
RL [12] = experiment: Cytotoxicity against human RL cells assessed as inhibition of cell viability incubated for 72 hrs by MTS assay; assay type: functional, cell-based; method in brief: as §1
RL [13] = experiment: Cytotoxicity against human RL cells assessed as maximum inhibition of cell viability upto 198 uM incubated for 72 hrs by MTS assay relative to control; assay type: functional; conditions: up to 198 µM; method in brief: as §2
OVCAR-3 [14] = experiment: Cytotoxicity against human OVCAR-3 cells assessed as maximum inhibition of cell viability upto 198 uM incubated for 72 hrs by MTS assay relative to control; assay type: functional; conditions: up to 198 µM; method in brief: as §2
MOLT-4 [15] = experiment: Cytotoxicity against human MOLT-4 cells assessed as maximum inhibition of cell viability upto 198 uM incubated for 72 hrs by MTS assay relative to control; assay type: functional; conditions: up to 198 µM; method in brief: as §2
[16] = Cytotoxicity against human T24/83 cells assessed as maximum inhibition of cell viability upto 198 uM incubated for 72 hrs by MTS assay relative to control; assay type: functional; conditions: up to 198 µM; method in brief: as §2
MOLT-4 [17] = experiment: Cytotoxicity against human MOLT-4 cells assessed as inhibition of cell viability incubated for 72 hrs by MTS assay; assay type: functional, cell-based; conditions: MOLT-4, 72 h; method in brief: as §1
MDA-MB-231 = experiment: Cytotoxicity against human MDA-MB-231 cells assessed as maximum inhibition of cell viability upto 198 uM incubated for 72 hrs by MTS assay relative to control; assay type: functional; conditions: up to 198 µM; method in brief: as §2
HL-60 [18] = experiment: Cytotoxicity against human HL-60 cells assessed as inhibition of cell viability incubated for 72 hrs by MTS assay; assay type: functional, cell-based; conditions: HL-60, 72 h; method in brief: as §1
HL-60 [19] = experiment: Cytotoxicity against human HL-60 cells assessed as maximum inhibition of cell viability upto 198 uM incubated for 72 hrs by MTS assay relative to control; assay type: functional; conditions: up to 198 µM; method in brief: as §2
K562 [20] = experiment: Cytotoxicity against human K562 cells assessed as maximum inhibition of cell viability upto 198 uM incubated for 72 hrs by MTS assay relative to control; assay type: functional; conditions: up to 198 µM; method in brief: as §2
HT-29 [21] = experiment: Cytotoxicity against human HT-29 cells assessed as inhibition of cell viability incubated for 72 hrs by MTS assay; assay type: functional, cell-based; conditions: HT-29, 72 h; method in brief: as §1
SK-MES-1 [22] = experiment: Cytotoxicity against human SK-MES-1 cells assessed as inhibition of cell viability incubated for 72 hrs by MTS assay; assay type: functional, cell-based; conditions: SK-MES-1, 72 h; method in brief: as §1
BXPC-3 [23] = experiment: Cytotoxicity against human BXPC-3 cells assessed as inhibition of cell viability incubated for 72 hrs by MTS assay; assay type: functional, cell-based; conditions: BXPC-3, 72 h; method in brief: as §1
CAKI-2 [24] = experiment: Cytotoxicity against human CAKI-2 cells assessed as inhibition of cell viability incubated for 72 hrs by MTS assay; assay type: functional, cell-based; conditions: CAKI-2, 72 h; method in brief: as §1
K562 [25] = experiment: Cytotoxicity against human K562 cells assessed as inhibition of cell viability incubated for 72 hrs by MTS assay; assay type: functional, cell-based; conditions: K562, 72 h; method in brief: as §1
MCF7 = experiment: Cytotoxicity against human MCF7 cells assessed as maximum inhibition of cell viability upto 198 uM incubated for 72 hrs by MTS assay relative to control; assay type: functional; conditions: up to 198 µM; method in brief: as §2
KG-1 [26] = experiment: Cytotoxicity against human KG-1 cells assessed as maximum inhibition of cell viability upto 198 uM incubated for 72 hrs by MTS assay relative to control; assay type: functional; conditions: up to 198 µM; method in brief: as §2
PANC-1 [27] = experiment: Cytotoxicity against human PANC-1 cells assessed as inhibition of cell viability incubated for 72 hrs by MTS assay; assay type: functional, cell-based; conditions: PANC-1, 72 h; method in brief: as §1
RT112/84 [28] = experiment: Cytotoxicity against human RT112/84 cells assessed as maximum inhibition of cell viability upto 198 uM incubated for 72 hrs by MTS assay relative to control; assay type: functional; conditions: up to 198 µM; method in brief: as §2
A498 [29] = experiment: Cytotoxicity against human A498 cells assessed as inhibition of cell viability incubated for 72 hrs by MTS assay; assay type: functional, cell-based; conditions: A498, 72 h; method in brief: as §1
PC-3 [30] = experiment: Cytotoxicity against human PC-3 cells assessed as inhibition of cell viability incubated for 72 hrs by MTS assay; assay type: functional, cell-based; conditions: PC-3, 72 h; method in brief: as §1
A2780 [31] = experiment: Cytotoxicity against human A2780 cells assessed as maximum inhibition of cell viability upto 198 uM incubated for 72 hrs by MTS assay relative to control; assay type: functional; conditions: up to 198 µM; method in brief: as §2
[32] = Cytotoxicity against human ACHN-luc2 cells assessed as inhibition of cell viability incubated for 72 hrs by MTS assay; assay type: functional, cell-based; conditions: ACHN-luc2, 72 h; method in brief: as §1
NCI-H1975 = experiment: Cytotoxicity against human NCI-H1975 cells assessed as maximum inhibition of cell viability upto 198 uM incubated for 72 hrs by MTS assay relative to control; assay type: functional; conditions: up to 198 µM; method in brief: as §2
[33] = Cytotoxicity against human T24/83 cells assessed as inhibition of cell viability incubated for 72 hrs by MTS assay; assay type: functional, cell-based; conditions: T24/83, 72 h; method in brief: as §1
RPMI-8226 [34] = experiment: Cytotoxicity against human RPMI-8226 cells assessed as inhibition of cell viability incubated for 72 hrs by MTS assay; assay type: functional, cell-based; conditions: RPMI-8226, 72 h; method in brief: as §1
5637 [35] = experiment: Cytotoxicity against human 5637 cells assessed as maximum inhibition of cell viability upto 198 uM incubated for 72 hrs by MTS assay relative to control; assay type: functional; conditions: up to 198 µM; method in brief: as §2
SK-MES-1 [36] = experiment: Cytotoxicity against human SK-MES-1 cells assessed as maximum inhibition of cell viability upto 198 uM incubated for 72 hrs by MTS assay relative to control; assay type: functional; conditions: up to 198 µM; method in brief: as §2
HepG2 [37] = experiment: Cytotoxicity against human HepG2 cells assessed as inhibition of cell viability incubated for 72 hrs by MTS assay; assay type: functional, cell-based; conditions: HepG2, 72 h; method in brief: as §1
A2780 [38] = experiment: Cytotoxicity against human A2780 cells assessed as inhibition of cell viability incubated for 72 hrs by MTS assay; assay type: functional, cell-based; conditions: A2780, 72 h; method in brief: as §1
PANC-1 [39] = experiment: Cytotoxicity against human PANC-1 cells assessed as maximum inhibition of cell viability upto 198 uM incubated for 72 hrs by MTS assay relative to control; assay type: functional; conditions: up to 198 µM; method in brief: as §2
A498 [40] = experiment: Cytotoxicity against human A498 cells assessed as maximum inhibition of cell viability upto 198 uM incubated for 72 hrs by MTS assay relative to control; assay type: functional; conditions: up to 198 µM; method in brief: as §2
MIA PaCa-2 [41] = experiment: Cytotoxicity against human MIA PaCa-2 cells assessed as maximum inhibition of cell viability upto 198 uM incubated for 72 hrs by MTS assay relative to control; assay type: functional; conditions: up to 198 µM; method in brief: as §2
PC-3 [42] = experiment: Cytotoxicity against human PC-3 cells assessed as maximum inhibition of cell viability upto 198 uM incubated for 72 hrs by MTS assay relative to control; assay type: functional; conditions: up to 198 µM; method in brief: as §2
HepG2 [43] = experiment: Cytotoxicity against human HepG2 cells assessed as maximum inhibition of cell viability upto 198 uM incubated for 72 hrs by MTS assay relative to control; assay type: functional; conditions: up to 198 µM; method in brief: as §2
CAKI-2 [44] = experiment: Cytotoxicity against human CAKI-2 cells assessed as maximum inhibition of cell viability upto 198 uM incubated for 72 hrs by MTS assay relative to control; assay type: functional; conditions: up to 198 µM; method in brief: as §2

Structure (SMILES): CC(=O)O[C@H]1C(=O)[C@@]2(C)[C@H]([C@H](OC(=O)c3ccccc3)[C@]3(O)C[C@H](OC(=O)[C@H](O)[C@@H](NC(=O)c4ccccc4)c4ccccc4)C(C)=C1C3(C)C)[C@]1(OC(C)=O)CO[C@@H]1C[C@@H]2O [PACLITAXEL]
- IC50 (KG-1 [1]): 68 nM
- Imax (BXPC-3 [2]): 85%
- Imax (HT-29 [3]): 79%
- IC50 (COLO 205 [4]): 10 nM
- IC50 (RT112/84 [5]): 10 nM
- IC50 (MIA PaCa-2 [6]): 3 nM
- IC50 (OVCAR-3 [7]): 4 nM
- Imax [8]: 47%
- IC50 5637 [9]: 2 nM
- Imax (COLO 205 [10]): 90%
- Imax (RPMI-8226 [11]): 95%
- IC50 (RL [12]): 7 nM
- Imax (RL [13]): 63%
- Imax (OVCAR-3 [14]): 59%
- Imax (MOLT-4 [15]): 99%
- Imax [16]: 97%
- IC50 (MOLT-4 [17]): 4 nM
- Imax (MDA-MB-231): 70%
- IC50 (HL-60 [18]): 12 nM
- Imax (HL-60 [19]): 97%
- Imax (K562 [20]): 87%
- IC50 (HT-29 [21]): 30 nM
- IC50 (SK-MES-1 [22]): 10 nM
- IC50 (BXPC-3 [23]): 5 nM
- IC50 (CAKI-2 [24]): 10 nM
- IC50 (K562 [25]): 13 nM
- Imax (MCF7): 75%
- Imax (KG-1 [26]): 79%
- IC50 (PANC-1 [27]): 3 nM
- Imax (RT112/84 [28]): 77%
- IC50 (A498 [29]): 20 nM
- IC50 (PC-3 [30]): 10 nM
- Imax (A2780 [31]): 72%
- IC50 [32]: 20 nM
- Imax (NCI-H1975): 75%
- IC50 [33]: 4 nM
- IC50 (RPMI-8226 [34]): 2 nM
- Imax 5637 [35]: 95%
- Imax (SK-MES-1 [36]): 77%
- IC50 (HepG2 [37]): 60 nM
- IC50 (A2780 [38]): 8 nM
- Imax (PANC-1 [39]): 56%
- Imax (A498 [40]): 74%
- Imax (MIA PaCa-2 [41]): 83%
- Imax (PC-3 [42]): 62%
- Imax (HepG2 [43]): 54%
- Imax (CAKI-2 [44]): 78%
